# Shown are actives, neighbours in structure and some others; about 3.5% of the full set was active somewhere.
# MITF TRPM1 HTS: MITF TRPM1 promoter activation in melanoma cells. SK-MEL-5 TRPM1-promoter luciferase, 24 h; % of positive control, neutral wells = 0. activation, % at 12.5 µM. 0.75% of 300,000 active;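 active = mean activation of at least 80% with every replicate also reaching 80%; inconclusive = mean reaches 80% but some replicate falls short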;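 note: 0% = neutral control wells and 100% = parthenolide positive control wells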
# Wnt bcat act: Wnt/beta-catenin pathway activation; Wnt/beta-catenin reporter cell assay, activator, plate reader; activation, % at 9.35 µM; 1.2% of 300,000 active; in the data active = activation above about 30%, passing the limit was not always enough; inconclusive = no clear call, values can overlap the other calls;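 note: 0% = neutral control wells and 100% = positive control wells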
# HIV Env fusion: inhibitors of HIV Env-mediated cell fusion. HeLa-JRFL Env/CEM21 cell fusion, luciferase. inhibition, % at 12.3 µM. 1.1% of 360,000 active. AID 651610;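 active = mean replicate inhibition score of at least 50 and every replicate individually at or above 50; inconclusive = only one of the two criteria met; inactive = mean below 50 and not all replicates reaching 50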;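 note: 0% = plate neutral controls and 100% = maraviroc near 300 nM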
# ERAP1 inh: blocks human ERAP1 aminopeptidase activity; recombinant ERAP1, Leu-AMC fluorescence, 60 min; inhibition, % at 10.7 µM; 0.15% of 340,000 active;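 active = mean replicate inhibition of at least 30%, or all replicates individually reaching that 30% level; inactive = mean below 30% and not every replicate reaching it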;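 note: 0% = neutral control wells and 100% = L-leucinethiol positive control wells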
# Target sequence (Q9NZ08 whole entry, looked up): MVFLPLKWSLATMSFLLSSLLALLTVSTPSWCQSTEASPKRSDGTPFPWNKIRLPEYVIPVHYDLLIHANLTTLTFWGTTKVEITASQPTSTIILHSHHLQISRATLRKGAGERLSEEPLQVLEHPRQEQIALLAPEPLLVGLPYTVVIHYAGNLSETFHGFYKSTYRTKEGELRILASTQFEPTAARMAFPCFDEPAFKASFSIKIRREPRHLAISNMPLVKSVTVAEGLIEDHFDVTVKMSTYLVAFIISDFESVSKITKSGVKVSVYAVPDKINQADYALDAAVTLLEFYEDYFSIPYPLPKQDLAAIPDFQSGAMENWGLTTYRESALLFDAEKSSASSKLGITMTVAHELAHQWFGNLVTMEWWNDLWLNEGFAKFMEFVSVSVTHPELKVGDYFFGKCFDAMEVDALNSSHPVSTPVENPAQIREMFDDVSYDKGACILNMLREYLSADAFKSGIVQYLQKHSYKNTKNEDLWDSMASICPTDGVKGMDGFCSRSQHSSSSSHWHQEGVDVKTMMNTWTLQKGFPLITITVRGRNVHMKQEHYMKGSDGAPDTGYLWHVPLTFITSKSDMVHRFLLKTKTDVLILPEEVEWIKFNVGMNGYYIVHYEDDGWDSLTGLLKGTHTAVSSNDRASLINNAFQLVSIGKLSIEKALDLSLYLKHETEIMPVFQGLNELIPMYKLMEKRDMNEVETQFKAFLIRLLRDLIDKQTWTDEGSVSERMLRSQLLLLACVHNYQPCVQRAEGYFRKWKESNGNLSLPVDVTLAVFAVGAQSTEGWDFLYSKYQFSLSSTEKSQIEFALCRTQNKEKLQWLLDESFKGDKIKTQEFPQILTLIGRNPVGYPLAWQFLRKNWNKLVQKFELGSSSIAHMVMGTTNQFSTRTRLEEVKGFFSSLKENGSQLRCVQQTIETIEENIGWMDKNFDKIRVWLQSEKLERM
# Cneo AK release: Cryptococcus neoformans lysis via adenylate kinase release | AID 651654 | 0.2% of 360,000 active | C. neoformans lysis, adenylate kinase release luminescence, 4 h; normalised: neutral wells 0, clomiphene wells 100 | lysis activity, % at 15 µM;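 active = mean lysis activity across replicates of at least 80%, whatever share of replicates individually reach that level; inactive = mean lysis activity below 80%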
#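 Material: C. neoformans cells | Amount: Yeast cell density of 5 × 10^6 cells/mL | Medium: Fresh YPD growth medium | Dosing: Single dose | Times: Static 4 h at 37 °C with compound, 1 h detection | Detection: AK luminescence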
# esBAF inh: inhibitors of esBAF chromatin remodeling in mouse ES cells. Bmi1-luciferase knock-in reporter, 24 h; 100% = twice the neutral-well signal. reporter increase, % at 12.5 µM. 2% of 350,000 active; in the data active = activation above about 40%; inconclusive = no clear call, values can overlap the other calls;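 note: 0% = median of the plate's neutral control wells and 100% = double that signal; a rise in the Bmi1 reporter signal indicates esBAF inhibition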
# Active calls of the source: *; i = inactive; ? = inconclusive; · = not tested or not shown; [ ] = remark or other dose.
SMILES,MITF TRPM1 HTS,Wnt bcat act,HIV Env fusion,ERAP1 inh,Cneo AK release,esBAF inh
CC(C)(C)n1nnnc1C(c1cccs1)N(Cc1cccnc1)Cc1ccco1 (stereo unspecified),-8.0,·,52.7*,·,-3.7,·
CCOc1ccc(NS(=O)(=O)c2ccc(C(=O)N(C)CCc3ccc(OC)c(OC)c3)cc2)cc1,-5.8,3.1,88.7*,3.3,2.4,9.1
CCOC(=O)[C@]12CCC=C1N(Cc1cccc3ccccc13)C(=O)[C@H](CC(=O)NCC13CC4CC(CC(C4)C1)C3)C2,·,-6.8,-62.2,-2.8,·,·
COc1ccccc1C(=O)Nn1cnc2ccccc2c1=O,37.3,16.4,·,0.9,0.9,67.7*
CC(=O)Nc1cnc(-c2ccccc2C(C)=O)cn1,·,-2.6,-4.1,2.4,0.5,0.2
O=C(COC(=O)c1ccccc1SCC(=O)NC1CCS(=O)(=O)C1)NC1CCS(=O)(=O)C1 (stereo unspecified),-5.6,·,-7.7,-6.4,·,·
O=C(C[C@H]1C[C@@H]2c3cc(NC(=O)NC4CCCC4)ccc3O[C@@H]2[C@H](CO)O1)NCc1ccccn1,·,·,·,1.3,·,·
COC(=O)[C@@H](C)NC(=O)c1ccc2oc(CCc3ccccc3)nc2c1,·,38.0*,-38.3,-0.9,-0.9,65.7*
CC(C)(C)C(=O)Nc1ccc(NC(=O)c2ccco2)nc1,-90.2,-13.1,63.0*,0.1,-11.3,-82.9
CCNC(=O)C[C@@H]1CC[C@H]2[C@@H](COC[C@@H](O)CN2C(=O)c2ccccn2)O1,·,·,11.1[16.7 µM],-2.4,0.3,-0.9
CC1(C)Cc2ccccc2C(/C(=N\Nc2cccc(Cl)c2)C(N)=O)=N1,3.3,·,82.3*,·,·,·
CC(C)N1CC2(CC(c3ccccc3C(F)(F)F)=NO2)CN1C(=O)c1ccc(C(C)(C)C)cc1 (stereo unspecified),·,-1.7,20.3,·,·,-0.2
CC1CCCC(C)N1C(=O)c1cc(-c2cccs2)on1 (stereo unspecified),77.6,·,·,·,-7.3,48.1*
C[C@H]1CCCCO[C@H](CN(C)C(=O)CCCN(C)C)[C@@H](C)CN([C@@H](C)CO)C(=O)c2cc(NS(C)(=O)=O)ccc2O1,·,·,-21.4[16.7 µM],0.0,-0.3,-0.9
Cc1ccc(S(=O)(=O)N(C)C[C@H]2OCCCC[C@@H](C)Oc3ccc(NC(=O)Nc4c(C)noc4C)cc3C(=O)N([C@H](C)CO)C[C@H]2C)cc1,·,·,·,0.8,·,·
CC(=O)Nc1ccccc1OCC(=O)NC(C)c1ccccc1 (stereo unspecified),-11.5,-4.0,16.7,0.9,·,1.8
O=C(Nc1ccccc1F)c1ccc2ncsc2c1,64.0,17.1,-42.7,-1.9,-0.3,56.5*
C[C@H]1CN([C@@H](C)CO)C(=O)Cc2cc(NC(=O)c3ccncc3)ccc2O[C@H]1CN(C)CC1CCCCC1,·,·,·,1.9,12.9,-1.8
CO[C@@H]1CN(C)C(=O)c2cc(NS(=O)(=O)c3ccc(Cl)cc3)ccc2OC[C@H](C)N(C)C[C@@H]1C,·,·,12.2[16.7 µM],0.3,-2.8,-0.1
O=C(NCc1ccco1)c1cc(-c2ccc(F)cc2)on1,72.1,·,-204.1,·,·,-0.3
O=C(c1ccc2c3n(nc2c1)-c1ccc(Cl)cc1CO3)N1CCOCC1,125.8*,33.4*,-54.3,0.7,-13.2,73.2*
C[C@H](CO)N1C[C@H](C)[C@@H](CN(C)C)Oc2cc(C#Cc3cccc(F)c3)ccc2S1(=O)=O,·,·,16.7[16.7 µM],3.5,2.2,-4.0
Cc1ccc(NC(=O)Cn2nnc(-c3ccc4c(c3)OCO4)n2)cc1F,4.1,0.4,6.3,-5.5,-1.0,-10.7
CCN(C[C@H]1[C@@H](c2ccccc2)[C@H](CO)N1C(C)=O)C(=O)c1ccccn1,·,·,·,2.6,-8.4,-0.6
C[C@H](CO)N1C[C@H](C)[C@H](CN(C)Cc2ccccc2)OCCCC[C@H](C)Oc2ccc(NC(=O)Nc3ccc(F)cc3)cc2C1=O,·,·,56.1*[16.7 µM],3.7,7.6,4.8
SMILES,MITF TRPM1 HTS,Wnt bcat act,HIV Env fusion,ERAP1 inh,Cneo AK release,esBAF inh
C/C=C/c1cnc2c(c1)C(=O)N([C@H](C)CO)C[C@@H](C)[C@@H](CN(C)C(=O)C1CCCCC1)O2,·,·,-4.3[16.7 µM],-2.0,95.1*,-1.8
CCCC#Cc1ccc2c(c1)O[C@@H](CN(C)C)[C@@H](C)CN([C@@H](C)CO)S2(=O)=O,·,·,3.2[16.7 µM],4.4,101.3*,-3.4
COc1cccc(/C=N/Nc2ncnc(N)c2[N+](=O)[O-])c1OC,-33.3,·,·,·,-3.9,-61.9
O=C(C1CCC1)N1CCCCN2[C@@H](CO)[C@H](c3ccc(C#CC4CCCC4)cc3)[C@@H]2C1,·,·,·,-2.8,1.1,·
CCSc1nc(-c2ccccc2)c2cc(Cl)ccc2n1,6.0,-1.2,5.8,3.9,·,·
CC(C)C[C@@H](COCc1cccc(Cl)c1)N1CCN(C(=O)c2ccc(C(F)(F)F)cc2)CCC1=O,·,-2.8,56.8*,·,·,·
C[C@H](CO)N1C[C@H](C)[C@@H](CN(C)C(=O)NC2CCCCC2)Oc2ncc(C#CCN(C)C)cc2C1=O,·,·,29.1[16.7 µM],-2.9,-10.5,10.8
CN(Cc1nccn1C)C(=O)CCc1nnc(CCC2CCCCC2)o1,5.2,2.6,11.0,-2.0,·,·
COC(C(=O)C(O)C(C)O)C1Cc2cc3cc(OC4CC(OC5CC(O)C(O)C(C)O5)C(O)C(C)O4)c(C)c(O)c3c(O)c2C(=O)C1OC1CC(OC2CC(OC3CC(O)C(OC)C(C)O3)C(O)C(C)O2)C(O)C(C)O1 (stereo unspecified),·,-24.3,78.0*,-3.3,·,·
O=C(Cc1ccccn1)N1CC2(C1)[C@@H](c1ccccc1)[C@@H](CO)N2C(=O)c1ccccc1,·,·,·,-0.9,·,·
Cc1ccc(OCCN2C(=O)c3ccccc3C2=O)cc1,13.1,·,-79.4,·,3.0,9.3
Cc1ccc(C(=O)COC(=O)c2ccc(Cl)c(N)c2)s1,37.5,30.0,-16.5,0.5,1.0,92.1*
O=C(Nc1ccccc1F)N1CC(=O)N2[C@H](CO)[C@@H](c3ccc(C#CC4CC4)cc3)[C@@H]2C1,·,·,·,-0.3,·,·
O=C(Nc1ccc(NC(=O)C2CC2)nc1)c1cnccn1,5.9,48.6*,-7.3,1.3,·,12.4
CC1(C)NC(=O)N(CCOCCOc2ccccc2)C1=O,15.3,·,-20.3,5.7,2.1,·
O=C1c2ccccc2C(=O)N1OCCOCCOCCON1C(=O)c2ccccc2C1=O,-9.6,45.1*,-4.7,·,-0.3,-9.3
Fc1ccc2cnc(-c3ccccc3F)cc2c1,26.8,12.2,-113.1,-0.9,-6.8,53.5*
Cc1ccc(S(=O)(=O)c2nc(-c3ccccc3Cl)oc2N(C)C)cc1,-13.6,-0.1,56.0*,1.3,-2.1,6.9
CCOC(=O)C1CCCN(C(=O)/C=C/c2ccccc2)CC1 (stereo unspecified),·,·,-26.7,2.2,-0.9,-8.5
CCS(=O)(=O)NCC[C@H]1CC[C@H](NS(=O)(=O)c2ccccc2C)[C@H](CO)O1,·,·,13.0[16.7 µM],-1.3,11.3,-3.5
COc1ccc(NC(=O)c2ccccc2NC(=O)C2CCCCC2C(=O)O)cc1 (stereo unspecified),·,37.7*,-19.6,-0.1,-2.8,50.6*
CCCNC(=O)C[C@H]1CC[C@@H]2[C@@H](COc3ccc(NC(=O)c4cccs4)cc3C(=O)N2C)O1,·,·,·,1.2,-1.7,-0.1
COc1cccc(NC(=S)Nc2ccc(F)cc2)c1,-1.2,40.6*,-16.4,4.3,-6.1,6.4
Cc1ccc(N/C=C(/C#N)c2ccsc2)cc1C,46.8,·,·,·,0.5,62.1*
COCC(=O)N1[C@H](C#N)[C@H](c2ccccc2-c2cccc(OC)c2)[C@@H]1CO,·,·,·,-0.2,·,·
